The nature of this data set: Toxicity liver stage against HepG2, at 10uM. To be noted: human, HepG2-A16-CD81EGFP cells; read-out: INHIBITION
Details: test concentration 10 uM, cell line HepG2-A16-CD81EGFP. The data set is classed as cell-based. In a few lines: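 Uninfected HepG2-A16-CD81EGFP cells, 3 × 10^3 per well, 1536-well, plated on prespotted compound at 10 μM final, parasite-free screening media added to match infected plates; puromycin 10 μM positive, DMSO 0.5% negative; run in parallel with 48 h PbLuc assay at 37 °C, 5% CO2; viability by CellTiter-Glo luminescence, normalized to controls.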
With `Cn1ccnc1CN1CCOC[C@H]1c1nc(C(C)(C)C)co1`, the cytotoxicity at 10 µM is -4.13%.

In the case of `CC[C@H]1CN(C(=O)c2cccnc2)CC[C@H]1CC(=O)NCCOC`, the cytotoxicity at 10 µM was determined as 5.26%.

Take `c1cc(-c2noc([C@@H]3Cc4nc[nH]c4CN3)n2)ccn1`: the cytotoxicity at 10 µM is -0.873%.

Consider `CC1CCN(c2ccc(NC(=O)CCn3cccn3)cc2)CC1`, for which the cytotoxicity at 10 µM was -10.6%.

On to `O=C(CCc1nc2ccccc2[nH]1)Nc1ccc2c(c1)OCC(=O)N2`, for which the cytotoxicity at 10 µM was determined as 17.9%.

Consider `O=C(Nc1nnn[nH]1)c1cc(-c2ccc(Br)s2)n[nH]1`, for which the cytotoxicity at 10 µM is -2.71%.

With `Cc1nc(N2CCOCC2)nc(C)c1NS(=O)(=O)c1ccccc1`, the cytotoxicity at 10 µM is -1.44%.

With `COc1ncc(NS(=O)(=O)c2ccc(F)c(F)c2)c(OC)n1`, the cytotoxicity at 10 µM is -7.76%.

Consider `CCN(C)C(=O)c1cc(-c2ccn(C(C)C)n2)n2ccccc12`, for which the cytotoxicity at 10 µM is -4.35%.

As to `CN(C)CCN1CCc2ncc(CN(C)Cc3ccco3)n2CC1`, the cytotoxicity at 10 µM is -6.26%.

For the compound `CCS(=O)(=O)N1Cc2ncn(CC3CC3)c2C(COC)C1` (configuration not stated), the cytotoxicity at 10 µM was found to be 8.83%.

Turning to `COCC1CN(C(=O)c2ccccn2)Cc2nccn2C1` (configuration not stated), the cytotoxicity at 10 µM was 8.62%.

As to `Cc1cccc(COC2COC3(CCN(Cc4ccoc4)CC3)C2)n1` (configuration not stated), the cytotoxicity at 10 µM is -0.211%.

In the case of `Cc1cccc(C(=O)N2CCn3cnc(COCC4CC4)c3C2)n1`, the cytotoxicity at 10 µM came out at 6.85%.

As for `CC(C)NC(=O)C(C)NC(=O)N1CCN(c2ccc(Cl)cc2)CC1` (configuration not stated), the cytotoxicity at 10 µM is -3.6%.

Consider `O=C(O)Cn1nc(C2CC2)c2c(-c3cccs3)ccnc21`, for which the cytotoxicity at 10 µM is -11.6%.

With `COc1ccc(CC(=O)N2CCN(Cc3ccco3)C[C@@H]2C)cc1OC`, the cytotoxicity at 10 µM was determined as 3.88%.

Consider `CC(=O)N1CCC1c1cc(NC2CCOCC2)nc(C)n1` (configuration not stated), for which the cytotoxicity at 10 µM stood at 1.79%.

For `Cc1cc(C)nc(Nc2cc(C)nc(C3CCN(C(C)C)C3)n2)n1` (configuration not stated), the cytotoxicity at 10 µM was 3.06%.

For the compound `Cc1cc(N2CCCC2c2cnccn2)ncn1` (configuration not stated), the cytotoxicity at 10 µM is 2.44%.

For `CC1CCC(N2CCC(NS(=O)(=O)CCCF)CC2)CC1` (configuration not stated), the cytotoxicity at 10 µM is 1.2%.

Take `COCc1nnc(-c2cccc(C(=O)OC(C)C)c2)o1`: the cytotoxicity at 10 µM was -21.8%.

On to `CCOC(=O)N(C)CC(=O)NCCc1coc(-c2ccc(C)cc2)n1`, for which the cytotoxicity at 10 µM is -13.9%.

With `COc1cccc(CNC2CCc3ccc(C)cc32)n1` (configuration not stated), the cytotoxicity at 10 µM amounted to 4.37%.

Consider `O=C1CCN(C(=O)NCc2ccccc2Oc2ccccc2)CCN1`, for which the cytotoxicity at 10 µM is 6.03%.

For the compound `Cc1cc(C)nc(NC2CCC(=O)N(C)C2)n1` (configuration not stated), the cytotoxicity at 10 µM is -4.83%.

For `CC(NC(=O)NCC(F)(F)F)c1nncn1C` (configuration not stated), the cytotoxicity at 10 µM is -1.63%.

As for `COCc1noc(C2(c3ccc(F)cc3)CC2)n1`, the cytotoxicity at 10 µM was -2.93%.

In the case of `O=C(NS(=O)(=O)Cc1ccc(F)cc1)C1CCc2ccccc21` (configuration not stated), the cytotoxicity at 10 µM was -13.1%.

In the case of `COc1cc(C(C)=O)ccc1SCC(=O)Nc1cccc(C)n1`, the cytotoxicity at 10 µM is 15.1%.

Turning to `CCN(Cc1cccc(-c2ccncc2)c1)S(N)(=O)=O`, the cytotoxicity at 10 µM was -12.6%.

Regarding `Cc1cc(=O)n(C)cc1NC(=O)Cc1ccc(C(F)(F)F)cc1`, the cytotoxicity at 10 µM was -14%.

Consider `COCc1cccc(CNC(=O)CNc2ccccc2C(C)=O)c1`, for which the cytotoxicity at 10 µM turned out to be 0.529%.

`Cn1c(N)nnc1SCc1ccc(Cl)cc1Br`: the cytotoxicity at 10 µM came out at 1.48%.

`CC(C)CCOc1ccc(C(C)NC(=O)Cn2cccnc2=O)cc1` (configuration not stated): the cytotoxicity at 10 µM was -4.24%.

As to `CC1CCCN(C(=O)c2csc(S(N)(=O)=O)c2)CC1` (configuration not stated), the cytotoxicity at 10 µM worked out at 1.52%.

On to `CC(=O)N1CCC(n2nccc2-c2cnc(N(C)CCO)nc2)CC1`, for which the cytotoxicity at 10 µM was 5.47%.

`CCN(Cc1cc(F)c(OC)c(Cl)c1)Cc1nc(COC)no1`: the cytotoxicity at 10 µM amounted to 3.98%.

Turning to `Cc1cc2occ(CC(=O)N3CCC(O)(CN(C)C)C3)c2cc1Cl` (configuration not stated), the cytotoxicity at 10 µM is -6.55%.

As for `COCCN(C)C[C@H]1C[C@H](CO)CN(C(=O)c2ccn(C)c(=O)c2)C1`, the cytotoxicity at 10 µM is -2.75%.

Regarding `CCCc1nnc(N2CCN(c3cccc(OC)c3)C(=O)C2)o1`, the cytotoxicity at 10 µM is 9.52%.

With `Cc1cc(C(=O)N2CCc3c(ncnc3N3CCOCC3)C2)[nH]n1`, the cytotoxicity at 10 µM is -5.92%.

For `N#Cc1c(N)nc2c(c1-c1c[nH]nc1C1CCCCC1)COCC2`, the cytotoxicity at 10 µM was found to be 6.75%.

As to `COc1cc(N2CCC(c3nccn3Cc3ccccc3)CC2)ncn1`, the cytotoxicity at 10 µM was 5.44%.

With `C=C(C)COc1ccccc1NC(=O)N1CCOCC(CO)C1` (configuration not stated), the cytotoxicity at 10 µM was -1.57%.

For `Cc1cc(N2CCCC(O)(CN(C)C)C2)c2cc3c(cc2n1)OCO3` (configuration not stated), the cytotoxicity at 10 µM worked out at 0.935%.

As to `Cc1nc(O)cc(C2CCN(C(=O)c3ccsc3)CC2)n1`, the cytotoxicity at 10 µM was -4.97%.

Regarding `Cc1cc2[nH]c(=O)oc2cc1S(=O)(=O)N1CCCC(N(C)C)CC1` (configuration not stated), the cytotoxicity at 10 µM worked out at 0.74%.

As for `Cc1cc2c(c(-c3c[nH]c(C)n3)c1)OC(CN)C2` (configuration not stated), the cytotoxicity at 10 µM came to 4.24%.

With `COCCC1CCN([C@@H]2c3ccccc3C3(CCNCC3)[C@H]2O)CC1`, the cytotoxicity at 10 µM came out at 1.35%.

As to `CCOc1cccc(C2CC(=O)NCc3nc(N(C)C)sc32)c1` (configuration not stated), the cytotoxicity at 10 µM was -10.9%.

Take `Cc1nc(N2CCN(C(=O)C(C)(C)C)CC2)cc(-n2cnc(C)c2C)n1`: the cytotoxicity at 10 µM was -23.2%.

As to `O=C(O)Cc1nc2nccc(-c3ccc(F)cc3)n2n1`, the cytotoxicity at 10 µM was -1.53%.

For `Cc1nc(C(=O)N2CCC(Cc3cnc4[nH]ccc4c3)C2)co1` (configuration not stated), the cytotoxicity at 10 µM was 9.36%.

For `CCn1cc(CN2CCCN(C(=O)CCc3cccs3)CC2)cn1`, the cytotoxicity at 10 µM was -6.99%.

Consider `O=C(c1ccc2cc[nH]c2c1)N1CCC(Nc2cccnn2)CC1`, for which the cytotoxicity at 10 µM was -5.06%.

Regarding `NS(=O)(=O)Cc1ccc(CNc2cncc(-n3cccn3)n2)cc1`, the cytotoxicity at 10 µM came to 6.1%.

Consider `Cc1cnn(CC2CCCCN2C(=O)c2c(C)noc2C)c1` (configuration not stated), for which the cytotoxicity at 10 µM is -7.26%.

`CC1CCCN(CCNC(=O)c2scnc2Cl)C1` (configuration not stated): the cytotoxicity at 10 µM was -6.06%.

Take `COCCN1CCC(CNC(=O)C2(c3cccc(C)c3)CC2)C1` (configuration not stated): the cytotoxicity at 10 µM is -4.28%.

As to `Fc1cc(CN2CCCC2Cn2cncn2)c2ncccc2c1` (configuration not stated), the cytotoxicity at 10 µM was -14.1%.

Regarding `CC1CN(Cc2ccc(C#N)cc2F)CCN1Cc1nccn1C` (configuration not stated), the cytotoxicity at 10 µM was -4.66%.

For the compound `CC(=O)N(Cc1ncc(C)o1)C1CCN(Cc2nccn2C)C1` (configuration not stated), the cytotoxicity at 10 µM came to 6.57%.

For `Cc1cnn(CC2CN(Cc3nnc(C4CC4)n3C)CCO2)c1` (configuration not stated), the cytotoxicity at 10 µM was -2.72%.

For the compound `O=C(N1CCCC(n2cncn2)C1)C1(c2cccc(F)c2)CCCC1` (configuration not stated), the cytotoxicity at 10 µM was 3.39%.

Turning to `CC(OCC1CC1)C(=O)N1CCCN(Cc2cscn2)CC1` (configuration not stated), the cytotoxicity at 10 µM is -5.16%.

On to `COc1ncccc1CNCc1c(C)nn(C)c1N(C)C`, for which the cytotoxicity at 10 µM is -7.62%.

With `CN(CCc1ccccc1)Cc1nc2c(cnn2C)c(=O)[nH]1`, the cytotoxicity at 10 µM is -3.18%.

Turning to `c1ccc(-c2cc(CN3CCCC(Cn4cncn4)C3)on2)cc1` (configuration not stated), the cytotoxicity at 10 µM is -15.9%.

Take `Cc1ccc(N2CCCC(NCc3ccc(-n4ccnc4)cc3)C2)nn1` (configuration not stated): the cytotoxicity at 10 µM is -8.44%.

Regarding `Cc1ccn2ncc(C(=O)N3CCCC(n4nc(C)nc4C)C3)c2n1` (configuration not stated), the cytotoxicity at 10 µM was -13.6%.

Take `CCC(C)C(=O)NCc1cccc(N2CCCCC2=O)c1` (configuration not stated): the cytotoxicity at 10 µM is -6.93%.

For the compound `Cc1nc(CC(=O)N2CCC(Nc3cccnn3)CC2)cs1`, the cytotoxicity at 10 µM was -9.45%.

`CCc1csc(C2CCCN(C(=O)c3ccc(OC)nn3)C2)n1` (configuration not stated): the cytotoxicity at 10 µM is -8.8%.

Turning to `OCCN1CCN(Cc2coc(-c3ccc(Cl)cc3)n2)CC1`, the cytotoxicity at 10 µM is -13.6%.

Consider `CN1CCOC(CN(C(=O)Cc2ccccc2F)c2nccs2)C1` (configuration not stated), for which the cytotoxicity at 10 µM was -11.7%.

As for `CCC(CC)C(O)CNC(=O)Nc1cc(C)nn1C` (configuration not stated), the cytotoxicity at 10 µM was -11%.

`Cc1nc(CNC(=O)NCC(O)c2ccc(F)cc2F)cs1` (configuration not stated): the cytotoxicity at 10 µM came out at 6.5%.

In the case of `c1ccc2cc(OCCN3CCn4c(nnc4C4CC4)C3)ccc2c1`, the cytotoxicity at 10 µM worked out at 5.49%.

For the compound `O=C(Nc1ccccc1F)N1CCN(Cc2noc(C3CC3)n2)CC1`, the cytotoxicity at 10 µM was -0.144%.

Take `COc1cc(C(=O)N2CCC(c3n[nH]c(C4CC4)n3)CC2)ccc1C`: the cytotoxicity at 10 µM is 3.37%.

In the case of `CN(Cc1nc(N)c2ccccc2n1)CC1CCCN1c1cccnn1` (configuration not stated), the cytotoxicity at 10 µM was -1.4%.

Consider `Cc1nnc(N2CCO[C@H]3[C@@H](OCc4ccccn4)CC[C@@H]32)s1`, for which the cytotoxicity at 10 µM was found to be 12.2%.

Take `CC(=O)N1CCc2cc(C(=O)O)c(-c3ccsc3)nc2CC1`: the cytotoxicity at 10 µM came out at 13.8%.

`Cn1nc(CN2CCCC2)c2c1CN(CC1CC1)CC2`: the cytotoxicity at 10 µM is -3.27%.

Turning to `O=C([C@H]1COC[C@H]2CN(CC3CCCC3)C[C@H]21)N1CCOCC1`, the cytotoxicity at 10 µM came to 20.5%.

For the compound `Cc1cccc(CN2C[C@H](NS(C)(=O)=O)[C@@H]3OCCC[C@@H]32)n1`, the cytotoxicity at 10 µM was -0.179%.

Turning to `Cc1cnc(N2CCC3(CCC(C(=O)NC(C)C)C3)CC2)nc1` (configuration not stated), the cytotoxicity at 10 µM was -0.603%.

Take `O=C(N[C@@H]1CN[C@@H]2CCCO[C@@H]21)c1cscn1`: the cytotoxicity at 10 µM is -8.69%.

As to `CN(C)C(=O)N1CCC2(CCCN(c3ncccn3)C2)C1` (configuration not stated), the cytotoxicity at 10 µM was found to be 4.82%.

Consider `c1csc(CN2CCOCC3(CCN(C4CCOCC4)C3)C2)c1` (configuration not stated), for which the cytotoxicity at 10 µM was -0.608%.

Regarding `Cn1cc(CN2C[C@@H]3CCCO[C@@H]3[C@H](NC(=O)CC3CC3)C2)cn1`, the cytotoxicity at 10 µM is -0.00726%.

Regarding `O=C(O)c1c(NC2CCC2)ncc2c1CCN(C1CCOC1)C2` (configuration not stated), the cytotoxicity at 10 µM was determined as 11.4%.

As to `O=C(NCc1ccco1)[C@@]12CCO[C@@H]1CCN(CC1CCOCC1)C2`, the cytotoxicity at 10 µM is 6.06%.

Turning to `N#CC1Sc2nnc(-c3ccccc3F)n2N=C1N` (configuration not stated), the cytotoxicity at 10 µM is -0.634%.

For `CC(C)Cn1c(=O)[nH]c2cn(-c3ccc(F)cc3)c(=O)n21`, the cytotoxicity at 10 µM was 8.2%.

Consider `CC(=O)Nc1c(C)noc1C=Cc1ccc(C)c(S(=O)(=O)NC2CC2)c1`, for which the cytotoxicity at 10 µM was determined as 0.905%.

The record behind these values is ChEMBL document CHEMBL4513216, “Probing the Open Global Health Chemical Diversity Library for Multistage-Active Starting Points for Next-Generation Antimalarials” (ACS Infect Dis, 2020).
